A selection: hits, their analogues and other compounds. The true share with any hit is near 9.4%.
Beta apoptosis: blocks beta cell apoptosis; AID 435005; protection from apoptosis, % (no concentration beside the values); INS-1E cytokine-induced death, ATP luminescence, 48 h; percent of positive-control rescue, neutral wells zero; actives 0.8% (n = 300,000);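 active means Every replicate reaches about 75%, or at least half do and their mean reaches it too, limit read from the data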;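 further: 0% = cytokine-treated negative control wells and 100% = positive control rescue; higher means more ATP so stronger rescue from cytokine killing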
SKKanGAS inh: blocks kanamycin growth of S. pyogenes SKKanGAS strain. BacTiter-Glo, 6 h. inhibition, % at 7.5 µM. actives 1.3% (n = 300,000);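 active means mean replicate score, as percent of positive control median, at least 50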;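 further: strain carries kanamycin resistance gene driven by streptokinase promoter and grows in 40 µg/ml kanamycin; loss of luminescence reflects streptokinase promoter inhibition or plain growth inhibition; 0% = median of DMSO wells and 100% = positive control at its reference dose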
T cruzi repl: blocks replication of Trypanosoma cruzi; T. cruzi beta-gal in NIH3T3, luminescence, 90 h; inhibition, % (test concentration not listed); actives 1.4% (n = 300,000);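 active means mean inhibition across valid replicates above about 55%, limit read from the data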;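 further: signal also drops with host cell toxicity which is not excluded here; 0% = plate median of DMSO wells and 100% = zero luminescence signal; higher percent means less beta-gal luminescence so fewer parasites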
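Assay system: NIH/3T3 host cells with β-galactosidase reporter T. cruzi; input: 5,000 host fibroblasts per well; compound: single 50 nL compound addition per well in DMSO; timing: ≥90 h infection period, 3 h prior cell attachment; measured by: GalScreen β-gal luminescence, detergent lysis, 60 min; evaluation: percent inhibition of parasite-derived β-gal signal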
Mdm2 MdmX PPI: disrupts the human Mdm2-MdmX interaction | O15151+Q00987 | SaOS-2 split-luciferase Mdm2/MdmX complementation, luminescence | inhibition, % at 8 µM | actives 3% (n = 330,000);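 active means inhibition of at least 50% at 8 µM in the primary screen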
Target sequence (O15151 whole entry, looked up): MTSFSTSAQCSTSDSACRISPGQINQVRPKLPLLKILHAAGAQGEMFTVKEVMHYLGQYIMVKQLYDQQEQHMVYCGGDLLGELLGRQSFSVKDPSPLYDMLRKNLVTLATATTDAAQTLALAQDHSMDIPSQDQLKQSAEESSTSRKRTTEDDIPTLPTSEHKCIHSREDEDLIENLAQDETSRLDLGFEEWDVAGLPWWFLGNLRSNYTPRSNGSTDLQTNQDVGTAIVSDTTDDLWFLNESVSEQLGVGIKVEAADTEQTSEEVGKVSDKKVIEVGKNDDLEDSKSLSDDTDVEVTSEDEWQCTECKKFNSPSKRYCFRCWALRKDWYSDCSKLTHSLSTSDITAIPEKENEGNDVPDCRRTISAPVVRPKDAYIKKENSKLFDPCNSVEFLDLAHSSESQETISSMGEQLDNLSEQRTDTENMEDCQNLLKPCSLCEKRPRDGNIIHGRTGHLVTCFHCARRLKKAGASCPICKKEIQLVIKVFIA
Target sequence (Q00987 whole entry, looked up): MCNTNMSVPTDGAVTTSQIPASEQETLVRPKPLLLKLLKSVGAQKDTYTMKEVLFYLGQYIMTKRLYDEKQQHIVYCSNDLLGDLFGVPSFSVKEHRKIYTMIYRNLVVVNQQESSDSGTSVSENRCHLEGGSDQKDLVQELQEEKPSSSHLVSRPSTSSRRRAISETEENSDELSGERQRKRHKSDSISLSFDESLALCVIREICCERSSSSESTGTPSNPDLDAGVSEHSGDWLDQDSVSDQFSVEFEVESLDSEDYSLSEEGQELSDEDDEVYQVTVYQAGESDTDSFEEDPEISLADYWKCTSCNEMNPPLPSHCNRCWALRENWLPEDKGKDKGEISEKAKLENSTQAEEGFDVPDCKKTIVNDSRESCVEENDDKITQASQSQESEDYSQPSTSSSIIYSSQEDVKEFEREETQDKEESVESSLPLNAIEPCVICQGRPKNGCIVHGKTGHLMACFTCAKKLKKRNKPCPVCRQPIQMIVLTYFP
CSC inhib: blocks cancer stem cells. actives 1.1% (n = 300,000). cancer stem cell-like cells viability, luminescence. inhibition, % at 7.5 µM; in the data active means inhibition above about 75%; tested in HMLE shEcad cells
L major viab: reduces viability of Leishmania major promastigotes | actives 9% (n = 200,000) | inhibition, % at 10 µM | resazurin fluorescence viability | AID 1063; in the data active means inhibition above about 50%;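 further: promastigotes grown with compound for 44 hours at 28 °C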
Active calls of the source: *.

`Cc1nn(-c2ccccc2)c(N2CCCCC2)c1/C=N/O` gave Beta apoptosis -9.7, SKKanGAS inh -2.7, T cruzi repl 14.9, Mdm2 MdmX PPI 4.9, CSC inhib 163.7* and L major viab 28.0.
For Cc1ccn2cc(CSc3ccccc3)nc2c1 the results were Beta apoptosis 4.1, SKKanGAS inh 5.1, T cruzi repl -17.6, Mdm2 MdmX PPI -119.6, CSC inhib 1.7 and L major viab 71.4*.
For O=C(CN1CCN(Cc2ccc3c(c2)OCO3)CC1)Nc1ccc2c(c1)OCO2 the results were Beta apoptosis 2.1, SKKanGAS inh -1.5, T cruzi repl -9.8, Mdm2 MdmX PPI 17.9, CSC inhib 6.9 and L major viab 91.8*.
For CCCCNc1nc(N(C)c2ccccc2)nc(-n2ccnc2)n1 the results were Beta apoptosis 11.7, SKKanGAS inh 18.2, T cruzi repl 60.5*, Mdm2 MdmX PPI -1.6, CSC inhib -16.2 and L major viab 97.7*.
CCOc1ccc(/C(C)=N/N2C(=O)C(CC(=O)Nc3ccc(OC)cc3[N+](=O)[O-])SC2=Nc2cccc(C)c2C)cc1 (stereo unspecified) was read as Beta apoptosis 9.5, SKKanGAS inh 1.5, T cruzi repl -14.3, Mdm2 MdmX PPI 31.5, CSC inhib -10.4 and L major viab 2.2.
Screening COc1ccc(S(=O)(=O)N2CCCCCC2)cc1NC(=O)Cc1cc(OC)c(OC)c(OC)c1 returned Beta apoptosis 3.6, SKKanGAS inh 2.1, T cruzi repl 17.9, Mdm2 MdmX PPI 26.3, CSC inhib -5.1 and L major viab 99.8*.
COc1cc(CNC(=O)c2ccc(Cn3nc(C)c(Cl)c3C)o2)cc(OC)c1 was read as Beta apoptosis -19.3, SKKanGAS inh 0.1, T cruzi repl 3.6, Mdm2 MdmX PPI -3.5, CSC inhib 6.6 and L major viab 53.0*.
COc1ccc(NS(=O)(=O)c2cc(C(=O)N3CCCCCC3)ccc2C)cc1 was read as Beta apoptosis 3.5, Mdm2 MdmX PPI 1.3 and CSC inhib -0.9.
Screening CCOCc1cc(CN2CCC(CCC(=O)NC3CC3)CC2)ccc1OC returned SKKanGAS inh -3.0, T cruzi repl 4.1, Mdm2 MdmX PPI 10.0 and CSC inhib -9.6.
`O=S(=O)(c1ccccc1)N1CCN(CC2CC3C=CC2C3)CC1` (stereo unspecified) gave Beta apoptosis -2.8, SKKanGAS inh -4.3, T cruzi repl -11.9, Mdm2 MdmX PPI -8.4, CSC inhib 0.6 and L major viab -2.8.
Cc1ccnc(NC(=O)c2cccc(NS(=O)(=O)c3ccccc3C)c2)c1 was read as L major viab 91.1*.
COC(=O)[C@@]1(C)[C@H]2C(=O)N(Cc3ccccc3)C(=O)[C@H]2[C@H]2CN=C(SCc3ccc(C)cc3)N21 was read as Mdm2 MdmX PPI 40.9.
For Fc1ccc(N/N=C/c2cccnc2)c(F)c1 the results were Beta apoptosis 0.4, SKKanGAS inh -17.4, T cruzi repl 0.6, Mdm2 MdmX PPI -29.0, CSC inhib -0.8 and L major viab 22.1.
For CCC(=O)NCCCOc1ccccc1 the results were Beta apoptosis -2.8, SKKanGAS inh -14.2, T cruzi repl -7.3, Mdm2 MdmX PPI 5.2, CSC inhib 11.9 and L major viab -5.6.
For O=C(N/N=C1\CCCc2ccccc21)c1ccccc1Cl the results were Beta apoptosis -3.5, SKKanGAS inh -10.1, T cruzi repl -10.8, Mdm2 MdmX PPI -26.9, CSC inhib 0.5 and L major viab 88.2*.
For CC1(C)N=C(N)N=C(N)N1c1ccc(F)cc1F the results were Beta apoptosis -0.4, SKKanGAS inh -10.7, T cruzi repl -5.6, Mdm2 MdmX PPI 1.1, CSC inhib 2.5 and L major viab 0.9.
CCCCCNCc1ccc(OCc2ccc(Cl)nc2)c(OC)c1 was read as Beta apoptosis 6.7, SKKanGAS inh -13.9, T cruzi repl 22.9, Mdm2 MdmX PPI 13.7, CSC inhib -11.5 and L major viab 99.6*.
`Cc1cccc(Nc2nc(-c3ccncc3)cs2)c1` gave Beta apoptosis -11.4, SKKanGAS inh -12.6, T cruzi repl 60.9*, Mdm2 MdmX PPI 4.2, CSC inhib 43.1 and L major viab 17.2.
Screening COc1ccc(/C(C)=N/Nc2nc(C)cc(-c3ccccc3)n2)cc1 returned Beta apoptosis 82.7*, SKKanGAS inh -7.3, T cruzi repl 41.7, Mdm2 MdmX PPI 32.4 and CSC inhib 5.3.
Screening COc1ccc(NS(=O)(=O)c2cc(NC(=O)C3CC3)ccc2N2CCCCC2)cc1 returned Beta apoptosis 6.9, SKKanGAS inh 6.8, T cruzi repl 38.6, Mdm2 MdmX PPI 22.4, CSC inhib 19.7 and L major viab 55.8*.
Screening COc1ccccc1C(CNC(=O)c1ccc(S(=O)(=O)NCc2ccco2)cc1)N(C)C (stereo unspecified) returned Beta apoptosis -6.5, SKKanGAS inh -0.7, T cruzi repl -7.1, Mdm2 MdmX PPI -8.6, CSC inhib -12.8 and L major viab 51.0*.
For C=CCn1c(SCc2c(C(=O)OC)sc(N)c2C(=O)OC)nnc1-c1ccc(Br)cc1 the results were Beta apoptosis 1.9, SKKanGAS inh 11.2, T cruzi repl 18.8, Mdm2 MdmX PPI 16.4, CSC inhib -8.5 and L major viab 99.2*.
`CC(C)(C)c1ccc(OCC(=O)NCCN2CCCC2)cc1` gave Beta apoptosis -6.8, SKKanGAS inh -1.6, T cruzi repl 30.8, Mdm2 MdmX PPI 25.0, CSC inhib -13.5 and L major viab 80.1*.
For COc1cccc(CN2CCNC(=O)C2CC(=O)N(C)C2CCOCC2)c1 (stereo unspecified) the results were Beta apoptosis 2.0, SKKanGAS inh -4.9, T cruzi repl -6.5, Mdm2 MdmX PPI 7.9 and CSC inhib 28.6.
COc1ccc(C)cc1S(=O)(=O)Nc1ccc(F)cc1 was read as Beta apoptosis 6.3, SKKanGAS inh -0.8, T cruzi repl -4.4, Mdm2 MdmX PPI -25.8, CSC inhib -13.6 and L major viab 30.8.
COc1ccc(NS(=O)(=O)c2cc(NC(=O)c3cnc(C)cn3)ccc2N2CCCC2)cc1 was read as Beta apoptosis 1.0, SKKanGAS inh 9.7, T cruzi repl 23.4, Mdm2 MdmX PPI 32.6, CSC inhib 13.0 and L major viab 95.3*.
`COc1ccc(-n2cc(-c3ccc(Br)cc3)[nH]c2=S)cc1` gave Beta apoptosis -11.9, SKKanGAS inh 1.7, T cruzi repl -12.5, Mdm2 MdmX PPI -31.6, CSC inhib -12.6 and L major viab 5.0.
COc1ccc(CC(=O)N2CCN(S(=O)(=O)c3cc(Cl)ccc3Cl)CC2)cc1 was read as Beta apoptosis 3.1 and Mdm2 MdmX PPI 3.7.
